Source: ChEMBL document CHEMBL4229565 (J Med Chem, 2018)

How the values were obtained:
[1] = Inhibition of Trypanosoma brucei NMT using [3H]-myristoyl-coA/biotinylated CAP5.5 as substrate after 50 mins by scintillation proximity assay
Outline: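 TbNMT scintillation proximity assay at 22–23 °C, with test compound dilutions added in DMSO. Reaction: 30 mM Tris pH 7.4, 0.5 mM EDTA, 0.5 mM EGTA, 1.25 mM DTT, 0.1% Triton X-100, 0.125 μM [3H]myristoyl-coA, 0.5 μM biotinylated CAP5.5 peptide, 5 nM enzyme. Enzyme added first, then substrate mix to start; stopped after 50 min with phosphoric acid pH 4.0/MgCl2/SPA beads; scintillation counting.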

[2] = system: Trypanosoma brucei brucei; experiment: Antitrypanosomal activity against bloodstream form of Trypanosoma brucei brucei s427 after 69 hrs by resazurin-based […] analysis; type: functional, organism-based; conditions: s427, 69 h
Outline: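 Bloodstream T. b. brucei s427 was grown in modified HMI9 (56 μM 1-thioglycerol in place of 2-mercaptoethanol) and counted by hemocytometer. Cells (10^4/ml) were added to compound in DMSO and incubated 69 h at 37 °C, 5% CO2. Resazurin (50 μM final) was then added for 4 h more. Fluorescence read at ex 528/em 590 nm.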

[3] = Intrinsic clearance in CD1 mouse liver microsomes at 1 uM measured up to 30 mins by UPLC-MS/MS method; type: ADME, microsome; conditions: 0.5 h
[4] = molecular target: T1, Glycylpeptide N-tetradecanoyltransferase 1 (Homo sapiens, UniProt P30419); experiment: Inhibition of human NMT1 using [3H]-myristoyl-coA/biotinylated CAP5.5 as substrate after 15 mins by scintillation proximity assay
T1 sequence (P30419 whole entry): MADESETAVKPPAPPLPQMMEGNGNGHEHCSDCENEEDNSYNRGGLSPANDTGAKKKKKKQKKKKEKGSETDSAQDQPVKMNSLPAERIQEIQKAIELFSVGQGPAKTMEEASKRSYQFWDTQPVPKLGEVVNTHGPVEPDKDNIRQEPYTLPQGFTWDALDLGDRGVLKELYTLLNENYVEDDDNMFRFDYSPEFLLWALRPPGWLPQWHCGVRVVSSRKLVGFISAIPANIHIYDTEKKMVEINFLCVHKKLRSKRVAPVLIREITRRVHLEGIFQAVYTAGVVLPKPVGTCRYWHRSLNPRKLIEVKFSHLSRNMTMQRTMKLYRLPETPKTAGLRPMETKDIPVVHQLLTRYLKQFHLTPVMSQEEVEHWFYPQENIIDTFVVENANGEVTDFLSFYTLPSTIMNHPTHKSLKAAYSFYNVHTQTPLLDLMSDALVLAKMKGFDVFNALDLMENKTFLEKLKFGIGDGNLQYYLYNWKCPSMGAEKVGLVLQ

[5] = system: human NMT1 versus Trypanosoma brucei NMT; experiment: Selectivity ratio of IC50 for human NMT1 to IC50 for Trypanosoma brucei NMT; type: toxicity; conditions: read-out: Ratio IC50
Outline: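 Both enzymes assayed by SPA in the same buffer: 0.125 μM [3H]myristoyl-coA, 0.5 μM biotinylated CAP5.5 peptide, 5 nM NMT, 22–23 °C. Reactions stopped at 15 min for HsNMT1 and 50 min for TbNMT. The ratio is HsNMT IC50 divided by TbNMT IC50.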

[6] = system: human NMT; experiment: Therapeutic index, ratio of IC50 for human NMT to EC50 for bloodstream form of Trypanosoma brucei brucei s427; type: toxicity; conditions: read-out: Ratio IC50/EC50

| SMILES | IC50 [1] | EC50 [2] | CLH [3] | IC50 [4] | selectivity ratio [5] | selectivity ratio [6] |
| --- | --- | --- | --- | --- | --- | --- |
| CC(C)Cc1ccc2ncccc2c1NS(=O)(=O)c1ccc(CCCCN2CCNCC2)cc1 | 10 nM | 180 nM | 1.3 mL/min/g | – | – | – |
| COC(=O)c1ccc(N2CCCCC2)c(NS(=O)(=O)c2ccc(Br)cc2)c1 | > 100000 nM | – | – | – | – | – |
| CC(C)Cc1ccc2nn(C)cc2c1NS(=O)(=O)c1ccc(CCCOC[C@H]2CN(C)CCO2)cc1 | < 5 nM | 9 nM | 22 mL/min/g | – | – | – |
| CC(C)Cc1ccc2nn(C)cc2c1NS(=O)(=O)c1ccc(Br)cc1 | 1100 nM | > 50000 nM | – | > 100000 nM | > 91 | – |
| CC(C)Cc1ccc2nn(C)cc2c1NS(=O)(=O)c1ccc(CCCOC[C@H]2CCCN2C)cc1 | < 5 nM | 20 nM | – | – | – | – |
| O=S(=O)(Nc1c(Cc2ccccc2)ccc2ncccc12)c1ccc(Br)cc1 | 6200 nM | > 50000 nM | 23 mL/min/g | > 100000 nM | > 16 | – |
| COC(=O)c1ccc(N2CCCC2)c(NS(=O)(=O)c2ccc(OC)cc2)c1 | 700 nM | 15000 nM | – | > 100000 nM | > 100 | > 6.7 |
| CC(C)Cc1ccc2ncccc2c1NS(=O)(=O)c1ccc(CCCCC2CCN(C)CC2)cc1 | < 5 nM | 19 nM | 6.2 mL/min/g | – | – | – |
| CC(C)Cc1ccc2nn(C)cc2c1NS(=O)(=O)c1ccc(CCCN2CCCN(C)CC2)cc1 | 5 nM | 16 nM | – | – | – | – |
| CC(C)Cc1ccc2ncccc2c1NS(=O)(=O)c1ccc(CCCOC[C@@H]2CNCCO2)cc1 | < 5 nM | 39 nM | – | – | – | – |
| CC(C)Cc1ccc2ncccc2c1NS(=O)(=O)c1ccc(CCCCC2CCNCC2)cc1 | < 5 nM | 21 nM | 1.5 mL/min/g | – | – | – |
| CC(C)Cc1ccc2ncccc2c1NS(=O)(=O)c1ccc(CCCCN2C[C@@H](C)N[C@@H](C)C2)cc1 | 16 nM | 350 nM | – | – | – | – |
| CC(C)Cc1ccc2ncccc2c1NS(=O)(=O)c1ccc(CCCO[C@H]2C[C@H]3CC[C@@H](C2)N3C)cc1 | < 5 nM | 9 nM | 2.3 mL/min/g | – | – | – |
| CC(C)Cc1ccc2nn(C)cc2c1NS(=O)(=O)c1ccc(CCCOC[C@@H]2COCCN2C)cc1 | 9 nM | 76 nM | – | – | – | – |
| Cc1ccc2ncccc2c1NS(=O)(=O)c1ccc(Br)cc1 | 33000 nM | – | 3.6 mL/min/g | > 100000 nM | > 3 | – |
| O=C1OCc2c1ccc(N1CCCC1)c2NS(=O)(=O)c1ccc(Br)cc1 | > 100000 nM | – | – | – | – | – |
| COc1ccc(S(=O)(=O)Nc2cc(C(=O)O)ccc2N2CCCCCC2)cc1 | > 100000 nM | – | – | – | – | – |
| CCC(CC)c1ccc2ncccc2c1NS(=O)(=O)c1ccc(Br)cc1 | 5700 nM | > 50000 nM | – | > 100000 nM | > 17 | – |
| O=S(=O)(Nc1ccc2scnc2c1)c1ccc(Br)cc1 | 24000 nM | – | – | – | – | – |
| CC(C)Cc1ccc2nn(C)cc2c1NS(=O)(=O)c1ccc(CCCCN2CCN3CCC[C@@H]3C2)cc1 | 14 nM | 140 nM | 3.7 mL/min/g | – | – | – |
| CC(C)Cc1ccc2nn(C)cc2c1NS(=O)(=O)c1ccc(CCCOC[C@@H]2CN(C)CCO2)cc1 | < 5 nM | 26 nM | 24 mL/min/g | – | – | – |

| SMILES | IC50 [1] | EC50 [2] | CLH [3] | IC50 [4] | selectivity ratio [5] | selectivity ratio [6] |
| --- | --- | --- | --- | --- | --- | --- |
| Cn1cc2c(NS(=O)(=O)c3ccc(Br)cc3)c(CC3CCCCC3)ccc2n1 | 1700 nM | > 50000 nM | – | > 100000 nM | > 59 | – |
| CN1CCC(CCCCc2ccc(S(=O)(=O)Nc3c(N4CCCC4)ccc4ncccc34)cc2)CC1 | 11 nM | 76 nM | – | 1200 nM | 110 | 16 |
| CC(C)Cc1ccc2ncccc2c1NS(=O)(=O)c1ccc(CCCC2CCN(C)CC2)cc1 | < 5 nM | 9 nM | 2.6 mL/min/g | – | – | – |
| O=S(=O)(Nc1c(-c2ccccc2)ccc2ncccc12)c1ccc(Br)cc1 | > 100000 nM | 50000 nM | – | > 100000 nM | – | – |
| CC(C)Cc1ccc2ncccc2c1NS(=O)(=O)c1ccc(Br)cc1 | 1700 nM | > 50000 nM | > 50 mL/min/g | > 100000 nM | > 59 | – |
| O=S(=O)(Nc1c(C2CCCC2)ccc2ncccc12)c1ccc(Br)cc1 | 3200 nM | > 50000 nM | > 50 mL/min/g | – | – | – |
| CC(C)Cc1ccc2nn(C)cc2c1NS(=O)(=O)c1ccc(CCCC2CCN(C)CC2)cc1 | < 5 nM | 5 nM | 1.2 mL/min/g | – | – | – |
| O=S(=O)(Nc1c(N2CCCCCC2)ccc2ncccc12)c1ccc(Br)cc1 | 690 nM | 18000 nM | > 50 mL/min/g | – | – | – |
| Cn1cc2c(NS(=O)(=O)c3ccc(Br)cc3)c(C3CCCCC3)ccc2n1 | 17000 nM | 32000 nM | – | > 100000 nM | > 5.9 | > 3.1 |
| Cn1cc2c(NS(=O)(=O)c3ccc(Br)cc3)cccc2n1 | 27000 nM | > 50000 nM | 6.3 mL/min/g | > 100000 nM | > 3.7 | – |
| COC(=O)c1cccc(NS(=O)(=O)c2ccc(Br)cc2)c1 | > 100000 nM | – | – | – | – | – |
| CC(C)Cc1ccc2ncccc2c1NS(=O)(=O)c1ccc(CCCN2CCCN(C)CC2)cc1 | < 5 nM | 18 nM | 3.7 mL/min/g | – | – | – |
| CC(C)Cc1ccc2nn(C)cc2c1NS(=O)(=O)c1ccc(CCCCN2CCCN(C)CC2)cc1 | < 5 nM | 35 nM | 4 mL/min/g | – | – | – |
| CC(C)Cc1ccc2ncccc2c1NS(=O)(=O)c1ccc(CCCN2CCN(C)CC2)cc1 | 7 nM | 84 nM | 2.3 mL/min/g | – | – | – |
| O=S(=O)(Nc1cc(-c2cccnc2)ccc1N1CCCC1)c1ccc(Br)cc1 | 39000 nM | – | – | – | – | – |
| CC(C)Cc1ccc2ncccc2c1NS(=O)(=O)c1ccc(CCCOC[C@@H]2CN(C)CCO2)cc1 | < 5 nM | 33 nM | – | – | – | – |
| CC(C)Cc1ccc2ncccc2c1NS(=O)(=O)c1ccc(CCCCN2CCN3CCC[C@@H]3C2)cc1 | 12 nM | 250 nM | 8.9 mL/min/g | – | – | – |
| O=S(=O)(Nc1cccc2ncccc12)c1ccc(Br)cc1 | 87000 to 90000 nM | > 50000 nM | – | > 100000 nM | > 1.1 | – |
| Cn1cc2c(NS(=O)(=O)c3ccc(Br)cc3)c(C3CCCC3)ccc2n1 | 26000 nM | > 50000 nM | – | > 100000 nM | > 3.8 | – |
| CC(C)Cc1ccc2ncccc2c1NS(=O)(=O)c1ccc(CCCO[C@@H]2CCCN(C)C2)cc1 | < 5 nM | 39 nM | – | – | – | – |
